In article PMC2765488 (Journal of medicinal chemistry, 2009):

Columns and labels:
[1] = format: physicochemical
Summary of the method: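 Capacity factors from analytical reversed-phase HPLC retention times (diphenyl column; 0.1% TFA water/acetonitrile; linear 20–100% B over 40 min, 20 min re-equilibration). […] Linear logD–retention correlation gave calculated logD.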

[2] = Mouse pain assay following i.p. administration; format: in vivo; conditions: unpublished results of the authors
[3] = CD, in the presence of 50% v/v 2,2,2-trifluoroethanol; cited from earlier work
[4] = system: 6 Hz corneal stimulation limbic seizure; conditions: cited from earlier work; for Anticonvulsant activity, mice protected/tested, 15' / Anticonvulsant activity, mice protected/tested, 30' / Anticonvulsant activity, mice protected/tested, 1h / Anticonvulsant activity, mice protected/tested, 2h / Anticonvulsant activity, mice protected/tested, 4h: 6 Hz, 32 mA, 4 mg/kg i.p.; for Anticonvulsant activity, mice protected/tested, 15': 15 min after administration; for Anticonvulsant activity, mice protected/tested, 30': 30 min after administration; for Anticonvulsant activity, mice protected/tested, 1h: 1 h after administration; for Anticonvulsant activity, mice protected/tested, 2h: 2 h after administration; for Anticonvulsant activity, mice protected/tested, 4h: 4 h after administration
human serum albumin = conditions: higher affinity of C8 versus C14; cited from earlier work
[5] = buffered 25% rat blood serum, 37 °C; cited from earlier work

Molecule | chromatographic logD [1] | α-helix content [3] [%] | Anticonvulsant activity, mice protected/tested, 15' [4] | Anticonvulsant activity, mice protected/tested, 30' [4] | Anticonvulsant activity, mice protected/tested, 1h [4] | Anticonvulsant activity, mice protected/tested, 2h [4] | Anticonvulsant activity, mice protected/tested, 4h [4] | further results
CCCCCCCC(=O)NCCCC[C@H](NC(=O)[C@H](CCCCN)NC(=O)[C@H](CCCCN)NC(=O)[C@@H]1CCCN1C(=O)CNC(=O)[C@H](CC(C)C)NC(=O)[C@H](CC(C)C)NC(=O)[C@H](Cc1ccc(O)cc1)NC(=O)CNC(=O)[C@H](C)NC(=O)[C@H](CO)NC(=O)[C@H](CC(N)=O)NC(=O)[C@H](CC(C)C)NC(=O)[C@@H](NC(=O)[C@H](Cc1c[nH]c2ccccc12)NC(=O)CNC)[C@@H](C)O)C(=O)N[C@@H](CCCCN)C(N)=O [Gal-B2-C8] | 0.78 |  |  |  |  |  |  | 
CCCCCCCCCCCCCCCCCC(=O)NCCCC[C@H](NC(=O)[C@H](CCCCN)NC(=O)[C@H](CCCCN)NC(=O)[C@@H]1CCCN1C(=O)CNC(=O)[C@H](CC(C)C)NC(=O)[C@H](CC(C)C)NC(=O)[C@H](Cc1ccc(O)cc1)NC(=O)CNC(=O)[C@H](C)NC(=O)[C@H](CO)NC(=O)[C@H](CC(N)=O)NC(=O)[C@H](CC(C)C)NC(=O)[C@@H](NC(=O)[C@H](Cc1c[nH]c2ccccc12)NC(=O)CNC)[C@@H](C)O)C(=O)N[C@@H](CCCCN)C(N)=O [Gal-B2-C18] | 1.35 |  |  |  |  |  |  | 
CCCCCCCCCCCCCCCC(=O)NCCCC[C@H](NC(=O)[C@H](CCCCN)NC(=O)[C@H](CCCCN)NC(=O)[C@@H]1CCCN1C(=O)CNC(=O)[C@H](CC(C)C)NC(=O)[C@H](CC(C)C)NC(=O)[C@H](Cc1ccc(O)cc1)NC(=O)CNC(=O)[C@H](C)NC(=O)[C@H](CO)NC(=O)[C@H](CC(N)=O)NC(=O)[C@H](CC(C)C)NC(=O)[C@@H](NC(=O)[C@H](Cc1c[nH]c2ccccc12)NC(=O)CNC)[C@@H](C)O)C(=O)N[C@@H](CCCCN)C(N)=O [Gal-B2] |  | 23 | 3/4 | 4/4 | 4/4 | 4/4 | 0/4 | analgesic activity [2]: comparable analgesic activities; anticonvulsant ED50 ([4]; i.p., 6 Hz pharmacoresistant model of epilepsy): 0.8 mg/kg
CCCCCCCC(=O)O [octanoic acid] |  |  |  |  |  |  |  | affinity to human serum albumin compared to the C14 (myristic acid) (human serum albumin): 11 fold
(Sar)WTLNSAGYLLGPKKKK [Gal-(K)4, reference compound] |  | 14 | 0/4 | 3/4 | 1/3 | 0/3 | 0/4 | 
Gal(1-16): unmodified Gal(1-16) analog |  |  |  |  |  |  |  | half-time in 25% rat serum [5]: 7.8 min
